pIC50: −log10 of the molar value. The source made the active and inactive calls. The rule behind the calls is not given here.
How the values were obtained:
[1] = biological target: T1, Protein cereblon/Histone-lysine N-methyltransferase EZH2 (Homo sapiens) (UniProt Q15910+Q96SW2); assay: PROTAC activity at CRBN E3 ligase/EZH2 in PRC2 complex in human LNCaP cells assessed as induction of SUZ12 degradation by measuring reduction in SUZ12 protein level at 1 uM incubated for 48 hrs by Western blot analysis; assay type: cell-based
T1 sequence (Q15910 whole entry, looked up): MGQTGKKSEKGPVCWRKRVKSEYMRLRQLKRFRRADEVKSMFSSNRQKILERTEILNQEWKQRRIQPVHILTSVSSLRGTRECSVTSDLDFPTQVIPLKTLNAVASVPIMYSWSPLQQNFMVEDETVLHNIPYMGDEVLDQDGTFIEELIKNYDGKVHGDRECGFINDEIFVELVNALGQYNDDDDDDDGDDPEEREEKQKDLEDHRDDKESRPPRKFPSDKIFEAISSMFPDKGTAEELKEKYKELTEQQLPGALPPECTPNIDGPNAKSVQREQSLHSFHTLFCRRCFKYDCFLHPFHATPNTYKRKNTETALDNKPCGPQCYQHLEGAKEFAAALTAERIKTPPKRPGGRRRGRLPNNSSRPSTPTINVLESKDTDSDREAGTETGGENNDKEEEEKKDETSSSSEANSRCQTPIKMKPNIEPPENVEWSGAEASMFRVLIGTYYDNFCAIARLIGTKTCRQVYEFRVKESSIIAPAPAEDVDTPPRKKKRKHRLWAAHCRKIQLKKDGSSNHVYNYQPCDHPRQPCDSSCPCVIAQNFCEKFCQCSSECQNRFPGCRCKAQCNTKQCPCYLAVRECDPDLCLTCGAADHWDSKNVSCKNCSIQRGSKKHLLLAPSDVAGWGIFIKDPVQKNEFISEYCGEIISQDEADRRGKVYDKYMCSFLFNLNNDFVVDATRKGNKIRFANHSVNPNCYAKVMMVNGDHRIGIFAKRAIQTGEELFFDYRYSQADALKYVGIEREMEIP
T1 sequence (Q96SW2 whole entry, looked up): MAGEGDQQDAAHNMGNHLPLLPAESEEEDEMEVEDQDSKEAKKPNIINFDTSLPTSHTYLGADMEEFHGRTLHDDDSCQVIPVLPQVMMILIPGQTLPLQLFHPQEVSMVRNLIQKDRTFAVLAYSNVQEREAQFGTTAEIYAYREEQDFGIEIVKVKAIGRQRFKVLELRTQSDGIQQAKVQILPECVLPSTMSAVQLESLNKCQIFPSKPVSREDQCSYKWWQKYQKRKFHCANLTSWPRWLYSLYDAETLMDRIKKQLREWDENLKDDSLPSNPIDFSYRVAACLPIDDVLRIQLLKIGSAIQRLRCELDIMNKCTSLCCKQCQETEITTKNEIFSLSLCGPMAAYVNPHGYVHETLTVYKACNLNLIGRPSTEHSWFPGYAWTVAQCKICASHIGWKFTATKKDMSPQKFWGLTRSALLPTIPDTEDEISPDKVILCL
How it was run: (§1)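 Cells cultured in DMEM or RPMI 1640 with 10% FBS and 1% penicillin-streptomycin, 37 °C, 5% CO2; exposed to 1 μM compound for 48 h. Lysates run on SDS-PAGE and transferred to nitrocellulose. Blocked 2 h in 5% skim milk, primary antibody overnight at 4 °C, then secondary antibody. Chemiluminescent detection of PRC2 subunits and H3K27me3.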

[2] = biological target: T1, Protein cereblon/Histone-lysine N-methyltransferase EZH2 (Homo sapiens); assay: PROTAC activity at CRBN E3 ligase/EZH2 in PRC2 complex in human WSUDLCL2 cells assessed as downregulation of EZH2 expression at 1 uM pretreated with EED226 for 4 hrs followed by compound addition and measured after 48 hrs by Western blot analysis; assay type: cell-based
How it was run: (§2)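 WSU-DLCL-2 cells pretreated 4 h with the named inhibitor, then compound added and incubated a further 48 h. EZH2, SUZ12, EED and RbAp48 measured by western blot (nitrocellulose transfer, skim-milk block, primary antibody overnight at 4 °C, chemiluminescent detection).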

[3] = biological target: T1, Protein cereblon/Histone-lysine N-methyltransferase EZH2 (Homo sapiens); assay: PROTAC activity at CRBN E3 ligase/EZH2 in PRC2 complex in human WSUDLCL2 cells assessed as downregulation of SUZ12 expression at 1 uM pretreated with GSK126 for 4 hrs followed by compound addition and measured after 48 hrs by Western blot analysis; assay type: cell-based; how it was run: as §2
[4] = biological target: T1, Protein cereblon/Histone-lysine N-methyltransferase EZH2 (Homo sapiens); assay: PROTAC activity at CRBN E3 ligase/EZH2 in PRC2 complex in human SU-DHL-6 cells assessed as induction of EZH2 degradation by measuring reduction in EZH2 protein level at 1 uM incubated for 48 hrs by Western blot analysis; assay type: cell-based; how it was run: as §1
WSUDLCL2 = assay: Upregulation of CDKN2A mRNA expression in human WSUDLCL2 cells at 1 uM incubated for 48 hrs by qRT-PCR analysis; assay type: functional, cell-based
How it was run: (§3)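 WSU-DLCL-2 or Pfeiffer cells treated 48 h. Trizol RNA extraction, reverse transcription, SYBR qPCR (95 °C 30 s; 40 cycles of 95 °C 6 s, 60 °C 20 s). mRNA normalized to DMSO-treated cells; mean ± SD of three independent experiments, t-test.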

[5] = biological target: T1, Protein cereblon/Histone-lysine N-methyltransferase EZH2 (Homo sapiens); assay: PROTAC activity at CRBN E3 ligase/EZH2 in PRC2 complex in human LNCaP cells assessed as induction of EED degradation by measuring reduction in EED protein level at 1 uM incubated for 48 hrs by Western blot analysis; assay type: cell-based
How it was run: (§4)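 Cancer cell lines exposed to 1 μM compound for 48 h. Lysates immunoblotted (SDS-PAGE, nitrocellulose, 5% milk block, primary antibody overnight at 4 °C) for EZH2, SUZ12, EED, RbAp48 and H3K27me3. Bands quantified by densitometry and normalized to GAPDH.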

[6] = biological target: T1, Protein cereblon/Histone-lysine N-methyltransferase EZH2 (Homo sapiens); assay: PROTAC activity at CRBN E3 ligase/EZH2 in PRC2 complex in human WSUDLCL2 cells assessed as induction of SUZ12 degradation at 1 uM measured up to 2 hrs by Western blot analysis; assay type: cell-based; conditions: time hrs <=2
Pfeiffer [7] = assay: Upregulation of ADRB2 mRNA expression in human Pfeiffer cells at 1 uM incubated for 48 hrs by qRT-PCR analysis; assay type: functional, cell-based; how it was run: as §3
[8] = biological target: T1, Protein cereblon/Histone-lysine N-methyltransferase EZH2 (Homo sapiens); assay: PROTAC activity at CRBN E3 ligase/EZH2 in PRC2 complex in human WSUDLCL2 cells assessed as induction of EZH2 degradation by measuring reduction in EZH2 protein level at 1 uM measured up to 2 hrs by Western blot analysis; assay type: cell-based; conditions: time hrs <=2
[9] = biological target: Histone-binding protein RBBP4 (Homo sapiens) (UniProt Q09028); assay: Binding affinity to RbAp48 in human WSUDLCL2 cells assessed as thermal stability by measuring shift in temperature at 60 uM pretreated with proteasome inhibitor MG132 for 1 hr followed by compound addition incubated for 2 hrs by cellular thermal shift based Western blot analysis; assay type: cell-based
Sequence of Histone-binding protein RBBP4 (Homo sapiens) (Q09028 whole entry): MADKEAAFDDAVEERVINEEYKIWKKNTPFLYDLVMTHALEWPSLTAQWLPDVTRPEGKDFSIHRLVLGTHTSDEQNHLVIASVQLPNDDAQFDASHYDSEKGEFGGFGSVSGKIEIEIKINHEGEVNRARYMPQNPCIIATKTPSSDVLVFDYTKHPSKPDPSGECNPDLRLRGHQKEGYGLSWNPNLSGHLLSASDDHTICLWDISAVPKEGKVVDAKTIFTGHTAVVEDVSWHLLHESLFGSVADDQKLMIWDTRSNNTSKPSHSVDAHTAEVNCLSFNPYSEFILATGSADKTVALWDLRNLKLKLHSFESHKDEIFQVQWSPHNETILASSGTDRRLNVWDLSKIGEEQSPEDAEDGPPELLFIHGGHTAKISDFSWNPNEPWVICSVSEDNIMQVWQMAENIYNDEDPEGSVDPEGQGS
How it was run: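 Cellular thermal shift: cells suspended at 1.5 × 10⁶/mL and pretreated with MG-132 (5 μM, 1 h), then given 60 μM compound for 2 h with a DMSO control. Cells were lysed in RIPA with cocktail for 1 h. Supernatant aliquots were heated 6 min at 45, 48, 51, 54, 57 and 60 °C and centrifuged 15 min. Soluble protein was immunoblotted; bands quantified by densitometry; three independent experiments.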

[10] = biological target: T1, Protein cereblon/Histone-lysine N-methyltransferase EZH2 (Homo sapiens); assay: PROTAC activity at CRBN E3 ligase/EZH2 in PRC2 complex in human WSUDLCL2 cells assessed as induction of EED degradation incubated for 48 hrs by Western blot analysis; assay type: cell-based; conditions: dose 1-10 µM
[11] = biological target: T1, Protein cereblon/Histone-lysine N-methyltransferase EZH2 (Homo sapiens); assay: PROTAC activity at CRBN E3 ligase/EZH2 in PRC2 complex in human WSUDLCL2 cells assessed as induction of EZH2 degradation at 10 uM incubated for 48 hrs by Western blot analysis; assay type: cell-based
[12] = biological target: T1, Protein cereblon/Histone-lysine N-methyltransferase EZH2 (Homo sapiens); assay: PROTAC activity at CRBN E3 ligase/EZH2 in PRC2 complex in human SU-DHL-6 cells assessed as reduction in H3K27me3 level at 1 uM incubated for 48 hrs by Western blot analysis; assay type: cell-based; how it was run: as §1
[13] = biological target: Histone-lysine N-methyltransferase EZH2 (Homo sapiens, UniProt Q15910); assay type: cell-based, Sf9
Sequence of Histone-lysine N-methyltransferase EZH2 (Q15910 whole entry): as the sequence (Q15910 whole entry, looked up) above

[14] = biological target: T1, Protein cereblon/Histone-lysine N-methyltransferase EZH2 (Homo sapiens); assay: PROTAC activity at CRBN E3 ligase/EZH2 in PRC2 complex in human WSUDLCL2 cells assessed as induction of RbAp48 degradation at 10 uM incubated for 48 hrs by Western blot analysis; assay type: cell-based
Pfeiffer [15] = assay: Antiproliferative activity against human Pfeiffer cells harboring EZH2-A677G mutant assessed as inhibition of cell growth incubated for 3 to 7 days by optical microscopic analysis (Rvb= 0.49 uM); assay type: functional, cell-based
[16] = biological target: T1, Protein cereblon/Histone-lysine N-methyltransferase EZH2 (Homo sapiens); assay: PROTAC activity at CRBN E3 ligase/EZH2 in PRC2 complex in human DU-145 cells assessed as reduction in H3K27me3 level at 1 uM incubated for 48 hrs by Western blot analysis; assay type: cell-based; how it was run: as §4
[17] = biological target: T1, Protein cereblon/Histone-lysine N-methyltransferase EZH2 (Homo sapiens); assay: PROTAC activity at CRBN E3 ligase/EZH2 in PRC2 complex in human WSUDLCL2 cells assessed as downregulation of EZH2 expression at 1 uM pretreated with MLN4924 for 4 hrs followed by compound addition and measured after 48 hrs by Western blot analysis; assay type: cell-based; how it was run: as §2
[18] = biological target: T1, Protein cereblon/Histone-lysine N-methyltransferase EZH2 (Homo sapiens); assay: PROTAC activity at CRBN E3 ligase/EZH2 in PRC2 complex in human DU-145 cells assessed as induction of SUZ12 degradation by measuring reduction in SUZ12 protein level at 1 uM incubated for 48 hrs by Western blot analysis; assay type: cell-based; how it was run: as §4
[19] = biological target: T1, Protein cereblon/Histone-lysine N-methyltransferase EZH2 (Homo sapiens); assay: PROTAC activity at CRBN E3 ligase/EZH2 in PRC2 complex in human WSUDLCL2 cells assessed as downregulation of SUZ12 expression at 1 uM pretreated with lenalidomide for 4 hrs followed by compound addition and measured after 48 hrs by Western blot analysis; assay type: cell-based; how it was run: as §2
[20] = biological target: T1, Protein cereblon/Histone-lysine N-methyltransferase EZH2 (Homo sapiens); assay: PROTAC activity at CRBN E3 ligase/EZH2 in PRC2 complex in human WSUDLCL2 cells assessed as induction of EED degradation by measuring reduction in EED protein level at 1 uM measured after 48 to 72 hrs by Western blot analysis; assay type: cell-based; conditions: time 48-72 hrs

For CCN(c1cc(-c2ccc(CN3CCN(CCCCCCCOc4cccc5c4C(=O)N(C4CCC(=O)NC4=O)C5=O)CC3)cc2)cc(C(=O)NCc2c(C)cc(C)[nH]c2=O)c1C)C1CCOCC1 (stereo unspecified), the Activity [1] was “Active”, the Activity [2] was “Active” and the Activity [3] was “inactive”. The Activity [4] was “Active”, the Activity (WSUDLCL2) was “inactive” and the Activity [5] was “Active”. For the same molecule, the Activity [6] was “inactive”, the Activity (Pfeiffer [7]) was “Active” and the Activity [8] was “Active”. The Activity [9] was “inactive”, the Activity [10] was “Dose-Dependent Effect” and the Activity [11] was “inactive”. For the same molecule, the Activity [12] was “Active”, the pIC50 [13] was 8.57 and the Activity [14] was “inactive”. For the same molecule, the pIC50 (Pfeiffer [15]) was 6.68, the Activity [16] was “Active” and the Activity [17] was “inactive”. For the same molecule, the Activity [18] was “Active”, the Activity [19] was “inactive” and the Activity [20] was “Active”.
